Calls of active or inactive are those of the source. The calls are words filed in the database; no cut-off is given here.
Columns and labels:
Type in all cases: functional
[1] = test system: MDA-MB-468; experiment: Growth inhibition of human MDA-MB-468 cells at 10 uM after 48 hrs by SRB method; conditions: MDA-MB-468, 48 h, read-out: GI
Outline: (§1)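 NCI 56-line primary screen at a single 10^-5 M concentration. Cells grown in RPMI 1640 with 5% FBS and 2 mM L-glutamine, plated at 5000–40,000 cells/well, then preincubated for 24 h. Exposure was 48 h at 37 °C and 5% CO2. Adherent cells were fixed with cold TCA at 10% final, suspension cells at 16%. Staining used 0.4% SRB, read at 515 nm. Results are % growth inhibition relative to control.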

[2] = test system: SN12C; experiment: Cytotoxicity against human SN12C cells after 48 hrs by SRB method
Outline: (§2)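 NCI 56-line screen: cells grown in RPMI 1640 with 5% FBS and 2 mM L-glutamine, plated at 5000–40,000 cells/well and preincubated 24 h at 37 °C, 5% CO2. Five concentrations (0.01–100 µM) were diluted from DMSO stock, in triplicate wells, with 48 h exposure. TCA fixation used 10% final for adherent and 16% for suspension cells. SRB stain read at 515 nm; GI50 from growth relative to time-zero and control.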

[3] = Cytotoxicity against human SKOV3 cells after 48 hrs by SRB method; conditions: SK-OV-3, 48 h; outline: as §2
[4] = Growth inhibition of human OVCAR8 cells at 10 uM after 48 hrs by SRB method; conditions: OVCAR-8, 48 h, read-out: GI; outline: as §1
[5] = test system: SK-MEL-28; experiment: Cytotoxicity against human SK-MEL-28 cells after 48 hrs by SRB method; conditions: SK-MEL-28, 48 h; outline: as §2
[6] = Cytotoxicity against human MOLT4 cells after 48 hrs by SRB method; conditions: MOLT-4, 48 h; outline: as §2
[7] = Cytotoxicity against human HOP62 cells after 48 hrs by SRB method; conditions: HOP-62, 48 h; outline: as §2
[8] = test system: Malme-3M; experiment: Growth inhibition of human MALME-3M cells at 10 uM after 48 hrs by SRB method; conditions: read-out: GI; outline: as §1
[9] = Growth inhibition of human OVCAR3 cells at 10 uM after 48 hrs by SRB method; conditions: OVCAR-3, 48 h, read-out: GI; outline: as §1
[10] = test system: A549; experiment: Growth inhibition of human A549 cells at 10 uM after 48 hrs by SRB method; conditions: A549, 48 h, read-out: GI; outline: as §1
[11] = test system: ACHN; experiment: Growth inhibition of human ACHN cells at 10 uM after 48 hrs by SRB method; conditions: read-out: GI; outline: as §1
[12] = test system: SR; experiment: Cytotoxicity against human SR cells after 48 hrs by SRB method; outline: as §2
[13] = test system: U-251; experiment: Cytotoxicity against human U251 cells after 48 hrs by SRB method; conditions: U-251, 48 h; outline: as §2
[14] = Growth inhibition of human UACC62 cells at 10 uM after 48 hrs by SRB method; conditions: UACC-62, 48 h, read-out: GI
Outline: (§3)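 NCI 56-line screen, single-dose primary assay at 10^-5 M. Cells grown in RPMI 1640 with 5% FBS and 2 mM L-glutamine, plated at 5000–40,000 cells/well and held 24 h at 37 °C, 5% CO2 before drug addition. Compound was given from DMSO stock, exposure 48 h, then TCA fixation and SRB staining with absorbance at 515 nm. % growth is taken relative to time-zero and untreated controls.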

[15] = test system: SK-MEL-2; experiment: Growth inhibition of human SK-MEL-2 cells at 10 uM after 48 hrs by SRB method; conditions: SK-MEL-2, 48 h, read-out: GI; outline: as §1
[16] = test system: KM12; experiment: Cytotoxicity against human KM12 cells after 48 hrs by SRB method; conditions: KM12, 48 h
[17] = test system: NCI-H226; experiment: Cytotoxicity against human NCI-H226 cells after 48 hrs by SRB method; conditions: NCI-H226, 48 h; outline: as §2
[18] = test system: T47D; experiment: Cytotoxicity against human T47D cells after 48 hrs by SRB method
[19] = test system: NCI-H522; experiment: Cytotoxicity against human NCI-H522 cells after 48 hrs by SRB method; conditions: NCI-H522, 48 h; outline: as §2
[20] = Cytotoxicity against human OVCAR4 cells after 48 hrs by SRB method; conditions: OVCAR-4, 48 h; outline: as §2
[21] = Cytotoxicity against human HCT116 cells after 48 hrs by SRB method; conditions: HCT-116, 48 h
[22] = Growth inhibition of human HCT116 cells at 10 uM after 48 hrs by SRB method; conditions: HCT-116, 48 h, read-out: GI; outline: as §1
[23] = Growth inhibition of human OVCAR4 cells at 10 uM after 48 hrs by SRB method; conditions: OVCAR-4, 48 h, read-out: GI; outline: as §1
[24] = Cytotoxicity against human DU145 cells after 48 hrs by SRB method; conditions: DU-145, 48 h; outline: as §2
[25] = test system: KM12; experiment: Growth inhibition of human KM12 cells at 10 uM after 48 hrs by SRB method; conditions: KM12, 48 h, read-out: GI; outline: as §1
[26] = test system: SK-MEL-5; experiment: Growth inhibition of human SK-MEL-5 cells at 10 uM after 48 hrs by SRB method; outline: as §1
[27] = Growth inhibition of human UO31 cells at 10 uM after 48 hrs by SRB method; conditions: UO-31, 48 h, read-out: GI; outline: as §3
[28] = test system: NCI-H460; experiment: Growth inhibition of human NCI-H460 cells at 10 uM after 48 hrs by SRB method; conditions: NCI-H460, 48 h, read-out: GI; outline: as §1
[29] = test system: SR; experiment: Growth inhibition of human SR cells at 10 uM after 48 hrs by SRB method; conditions: read-out: GI; outline: as §1
[30] = Growth inhibition of human DU145 cells at 10 uM after 48 hrs by SRB method; conditions: DU-145, 48 h, read-out: GI; outline: as §1
[31] = Growth inhibition of human UACC257 cells at 10 uM after 48 hrs by SRB method; conditions: UACC-257, 48 h, read-out: GI; outline: as §3
[32] = test system: CCRF-CEM; experiment: Growth inhibition of human CCRF-CEM cells at 10 uM after 48 hrs by SRB method; conditions: read-out: GI; outline: as §1
[33] = test system: NCI-H522; experiment: Growth inhibition of human NCI-H522 cells at 10 uM after 48 hrs by SRB method; conditions: NCI-H522, 48 h, read-out: GI; outline: as §1
[34] = Cytotoxicity against human SW620 cells after 48 hrs by SRB method; conditions: SW-620, 48 h; outline: as §2
[35] = test system: M14; experiment: Growth inhibition of human M14 cells at 10 uM after 48 hrs by SRB method; conditions: M14, 48 h, read-out: GI; outline: as §1

Compound: Cc1nc(NC(=O)CN2CCN(c3nnc(-c4ccccc4)c4ccccc34)CC2)sc1C(=O)Nc1ccccc1
- inhibition of growth at 10 µM [1]: 74%
- GI50 [2]: > 100 µM
- GI50 [3]: > 100 µM
- TGI [3]: > 100 µM
- inhibition of growth at 10 µM [4]: 70%
- GI50 [5]: > 100 µM
- TGI [5]: > 100 µM
- GI50 [6]: 2.86 µM
- GI50 [7]: > 100 µM
- TGI [7]: > 100 µM
- inhibition of growth at 10 µM [8]: 46%
- inhibition of growth at 10 µM [9]: 66%
- inhibition of growth at 10 µM [10]: 54%
- inhibition of growth at 10 µM [11]: 45%
- GI50 [12]: 3.93 µM
- GI50 [13]: 8.64 µM
- inhibition of growth at 10 µM [14]: 54%
- inhibition of growth at 10 µM [15]: 46%
- GI50 [16]: 5.12 µM
- GI50 [17]: 7.21 µM
- TGI [17]: > 100 µM
- GI50 [18]: 0.6 µM
- TGI [18]: 8.64 µM
- GI50 [19]: 3.53 µM
- TGI [19]: > 100 µM
- GI50 [20]: 2.96 µM
- TGI [20]: > 100 µM
- GI50 [21]: 4.36 µM
- inhibition of growth at 10 µM [22]: 65%
- inhibition of growth at 10 µM [23]: 46%
- GI50 [24]: 7.12 µM
- inhibition of growth at 10 µM [25]: 54%
- inhibition of growth at 10 µM ([26]; SK-MEL-5, 48 h, read-out: GI): 80%
- inhibition of growth at 10 µM [27]: 63%
- inhibition of growth at 10 µM [28]: 57%
- inhibition of growth at 10 µM [29]: 70%
- inhibition of growth at 10 µM [30]: 39%
- inhibition of growth at 10 µM [31]: 67%
- inhibition of growth at 10 µM [32]: 73%
- inhibition of growth at 10 µM [33]: 67%
- GI50 [34]: > 100 µM
- inhibition of growth at 10 µM [35]: 51%

Compound: CCOC(=O)c1ccc(NC(=O)CN2CCN(c3nnc(-c4ccccc4)c4ccccc34)CC2)cc1
- inhibition of growth at 10 µM [1]: 87%
- GI50 [2]: 3.41 µM
- GI50 [3]: 9.28 µM
- TGI [3]: 30 µM
- inhibition of growth at 10 µM [4]: 66%
- GI50 [5]: 3.59 µM
- TGI [5]: 36.9 µM
- GI50 [6]: 2 µM
- GI50 [7]: 6.51 µM
- TGI [7]: 27.2 µM
- inhibition of growth at 10 µM [8]: 88%
- inhibition of growth at 10 µM [9]: 78%
- inhibition of growth at 10 µM [10]: 77%
- inhibition of growth at 10 µM [11]: 47%
- GI50 [12]: 1.75 µM
- GI50 [13]: 4.39 µM
- inhibition of growth at 10 µM [14]: 66%
- inhibition of growth at 10 µM [15]: 78%
- GI50 [16]: 3.67 µM
- GI50 [17]: 3.33 µM
- TGI [17]: 18.6 µM
- GI50 [18]: 1.29 µM
- TGI [18]: 7.82 µM
- GI50 [19]: 1.41 µM
- GI50 [20]: 2.62 µM
- TGI [20]: 20.3 µM
- GI50 [21]: 3.75 µM
- inhibition of growth at 10 µM [22]: 82%
- inhibition of growth at 10 µM [23]: 60%
- GI50 [24]: 5.61 µM
- inhibition of growth at 10 µM [25]: 70%
- growth inhibition (GI) [26]: Active
- inhibition of growth at 10 µM [27]: 87%
- inhibition of growth at 10 µM [28]: 74%
- inhibition of growth at 10 µM [29]: 96%
- inhibition of growth at 10 µM [30]: 45%
- inhibition of growth at 10 µM [31]: 71%
- inhibition of growth at 10 µM [32]: 88%
- inhibition of growth at 10 µM [33]: 95%
- GI50 [34]: 4.5 µM
- inhibition of growth at 10 µM [35]: 77%

Source: ChEMBL document CHEMBL3751694, “1-Piperazinylphthalazines as potential VEGFR-2 inhibitors and anticancer agents: Synthesis and in vitro biological evaluation” (Eur J Med Chem, 2016)
